# This is a sample that favours compounds with a hit; in the whole collection about 3% have one here.
# HTR1A agonist: 5-HT1a (human) receptor agonism; P08908; CHO 5-HT1a Ga15 NFAT-bla reporter, FRET ratio; 0% basal, 100% maximal reference agonist; activation, % at 10 µM; 65,000 compounds, 0.56% hits;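 active means activation above the screen-wide mean activation plus 3 SD, cut at about 19% in these data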;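 further: 0% = DMSO wells and 100% = 5-CT at EC100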
# S1P1 ag pot: agonists and agonism potentiators of human S1P1 receptor. 56,000 compounds, 0.57% hits. P21453. activation, % at 9.5 µM. AID 449. S1P1 CRE-bla cells, forskolin, beta-lactamase FRET, potentiator mode; S1P1 agonist co-added at EC20, 2 nM; 100% = saturating reference agonist, 0% = basal;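 active means activation above a cutoff set at the mean activation of all tested compounds plus 3 SD, cut at about 54% in these data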;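 further: forskolin at 4 µM as EC80 and the EC20 agonist is SEW2871; 100% = SEW2871 at its EC100 plus forskolin at EC80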
# Target sequence (P21453 whole entry, looked up): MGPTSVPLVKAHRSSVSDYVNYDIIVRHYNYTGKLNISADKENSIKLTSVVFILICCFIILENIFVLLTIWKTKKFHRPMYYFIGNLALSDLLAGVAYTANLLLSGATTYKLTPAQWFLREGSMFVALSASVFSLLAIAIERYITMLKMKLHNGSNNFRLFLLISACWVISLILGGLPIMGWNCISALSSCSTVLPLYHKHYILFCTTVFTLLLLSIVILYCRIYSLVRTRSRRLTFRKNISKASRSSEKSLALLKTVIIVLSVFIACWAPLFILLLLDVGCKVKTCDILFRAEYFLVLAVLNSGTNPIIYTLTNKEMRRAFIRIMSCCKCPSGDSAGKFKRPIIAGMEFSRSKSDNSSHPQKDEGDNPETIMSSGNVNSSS
# HTR1E agonist: agonists of human 5-HT1E serotonin receptor | activation, % at 6 µM | CHO 5-HT1E Ga15 NFAT-bla reporter, FRET; 0% DMSO wells, 100% control agonist wells | P28566 | AID 574 | 65,000 compounds, 0.69% hits;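 active means activation above a set limit, the screen-wide mean activation plus 3 SD, cut at about 8.5% in these data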;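 further: 100% = positive control agonist at 1 µM giving full maximal response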
# HTR1E antagonist: antagonists of human 5-HT1E serotonin receptor; AID 571; CHO 5-HT1E Ga15 NFAT-bla reporter, FRET, antagonist; 65,000 compounds, 0.99% hits; inhibition, % at 6 µM; P28566;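 active means inhibition above a set limit, the mean inhibition across every tested compound plus 3 SD, cut at about 29% in these data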;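 further: signal is the 460 over 535 nm emission ratio of beta-lactamase substrate; 0% = agonist plus DMSO wells and 100% = wells without agonist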
# 5-HT1A blocker: blocks the human serotonin 5-HT1a receptor; inhibition, % at 10 µM; AID 612; CHO 5-HT1a Ga15 NFAT-bla reporter, antagonist mode; 62,000 compounds, 0.68% hits; P08908;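 active means inhibition above the mean of all tested compounds plus 3 SD, cut at about 43% in these data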;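 further: receptor stimulated by 5-CT agonist at 100 nM near EC80; beta-lactamase reporter measured by ratiometric fluorescence of a cleavable substrate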
# S1P3 ag: activates the human S1P3 receptor; AID 373; activation, % at 4.5 µM; Q99500; 60,000 compounds, 0.1% hits; S1P3 NFAT-BLA reporter cells, agonism, FRET ratio; relative to 1 µM S1P, basal subtracted;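 active means activation above the screen-wide mean plus 3 SD, cut at about 4.5% in these data, passing the limit was not always enough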
#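 Measure – % activation relative to 1 µM S1P (100%), per plate · System – stable CHO line with human S1P3, Gα16, NFAT-BLA reporter · Timing – cells plated overnight, compound 4 h 37 °C, substrate 2 h RT · Technique – fluorescent BLA substrate, ex 405 nm, em 460/535 nm ratio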
# * hit, by the source's call; / = no result given.
SMILES,HTR1A agonist,S1P1 ag pot,HTR1E agonist,HTR1E antagonist,5-HT1A blocker,S1P3 ag
C=CCc1ccccc1OCC(O)Cn1ccnc1C (configuration not stated),-1,10,-1,1,-4,0
O=C(NCCN1CCN(c2ccccc2)CC1)C1CCN(S(=O)(=O)c2cccc3nonc23)CC1,-2,1,1,-4,13,-2
CCOC(=O)c1[nH]c2ccc(OC)cc2c1NC(=O)CCN1CCCC(C)C1 (configuration not stated),-3,0,-1,2,/,-4
c1cc(-c2nc3cc(Cc4ccc5oc(-c6ccncc6)nc5c4)ccc3o2)ccn1,-1,-26,18*,-2,1,0
CCOc1ccc(N(Cc2cc3cc(OC)ccc3[nH]c2=O)C(=O)C2CCCO2)cc1 (configuration not stated),0,-13,1,-9,-6,-1
CCCCN=c1sc(C(=O)OC)cc(=O)n1CCCC,0,/,-1,0,-12,/
CCOC(=O)c1c(CN2CCCCC2)oc2ccc(OC)cc12,21*,4,0,1,/,0
N#Cc1nc(-c2ccccc2Cl)oc1N1CCCCC1,-1,-15,0,33*,/,-4
Cc1cccc(-c2cc3nc4c(c(N5CCOCC5)n3n2)CCCC4)c1,-3,-36,0,40*,27,0
CCCS(=O)(=O)N1CCCC(C(=O)NCCN2CCC(Cc3ccccc3)CC2)C1 (configuration not stated),-2,-28,0,-4,46*,0
Cc1cccc(N2CCN(C(=O)CSCc3c(C)noc3C)CC2)c1C,-1,82*,1,2,17,-1
CCOC(=O)C1CCCN(C(=O)c2cc3nc(-c4cccc(OC)c4)cc(C(F)(F)F)n3n2)C1 (configuration not stated),4,/,0,35*,5,-1
CCOc1ccc(CCNS(=O)(=O)c2cnc[nH]2)cc1OCC,1,-17,0,31*,-1,-1
CCN(C(=O)c1c(OC)cccc1OC)c1nnc(-c2cccnc2)s1,0,-4,0,-3,-3,1
CCOC(=O)Cc1csc(NC(=O)CCS(=O)(=O)Cc2ccccc2)n1,-1,/,0,2,-3,-1
CC1(C)Cc2ccccc2-c2nnc(SCC(=O)N3CCN(c4ccccc4)CC3)n21,2,6,1,6,-8,0
O=C(CCN1CCN(c2ccccc2)CC1)Nc1ccc2c(c1)OCO2,9,/,-1,-3,83*,-1
CCCCN(C)C(=O)c1c[nH]c2ccc(S(=O)(=O)N3CCOCC3)cc2c1=O,-3,-9,0,-4,5,-1
N=c1c(C(=O)NCc2ccco2)cc2c(=O)n3ccccc3nc2n1Cc1ccc(Cl)cc1,27*,-142,5,-16,13,4.8*
O=C(Oc1ccc(-c2nnco2)cc1)N(c1ccccc1)c1ccccc1,-2,/,0,1,3,16*
COc1ccc(N2CCN(c3ncnc4c3cnn4-c3ccc(C)cc3C)CC2)cc1,-1,15,0,-3,3,-2
O=C(O)C1CSC(CCc2ccccc2)N1 (configuration not stated),2,-13,0,-3,/,-3
COc1ccc(OCc2nc(C#N)c(N3CCN(c4ccc(OC)cc4)CC3)o2)cc1,-2,10,0,7,52*,-2
Cc1oc(-c2ccc(Cl)cc2)nc1CN1CCCC(C(=O)NCc2cccnc2)C1 (configuration not stated),-1,26,12*,12,4,-1
CCOc1ccccc1N(CC(=O)NC1CCCC1)C(=O)CCCC(=O)Nc1ccccn1,-2,8,0,-8,-8,0
SMILES,HTR1A agonist,S1P1 ag pot,HTR1E agonist,HTR1E antagonist,5-HT1A blocker,S1P3 ag
CC1(C)CC(=O)C2=C(C1)N(c1cccc(O)c1)C1=C(C2)C(=O)CC(C)(C)C1,0,8,1,30*,20,-1
COc1cccc(-n2c(SCC(=O)NCCC3=CCCCC3)nc3n[nH]c(C)c3c2=N)c1,0,-33,1,-8,-13,0
CCOC(=O)N1CCN(C2=Nc3cccc4cccc2c34)CC1,71*,1,1,3,-23,0
COc1ccc(CN2CC(C(=O)NCc3cccc(OC)c3)CC2=O)cc1 (configuration not stated),-3,-11,0,5,-2,-1
C=CCOc1nc2c(c(=O)n(C)c(=O)n2C)n1Cc1c(Cl)cccc1Cl,3,10,-1,8,/,-4
CCOc1cc(-c2cc(-c3ccc(N)cc3)nc(N)c2C#N)ccc1O,6,0,2,30*,4,1
c1ccc(OCCCc2nc(-c3ccccn3)no2)cc1,1,/,-1,3,8,-1
COc1ccc(OC)c(C(=O)CN2C(=O)NC(C)(c3ccccc3)C2=O)c1 (configuration not stated),161*,6,0,-2,0,0
Cc1noc(C)c1C(=O)Nc1nc(C23CC4CC(CC(C4)C2)C3)cs1,0,12,-2,14,34,-2
OC(COCc1ccccc1)CN1CCN(c2ccccc2F)CC1 (configuration not stated),2,-15,1,6,22,-1
Cc1cc(NC(=O)C2CC2)ncc1NC(=O)C12CC3CC(CC(C3)C1)C2,-1,/,0,6,3,/
O=S(=O)(Nc1cccc2ncccc12)c1cccs1,-7,28,1,79*,84*,1
CC1CC(C)CN(c2nc3c(c(=O)[nH]c(=O)n3C)n2CCSc2nc3ccccc3o2)C1 (configuration not stated),0,-18,-1,8,11,-1
COc1ccc(NC(=O)CSc2nnc(CNc3ccc(F)cc3)o2)c(OC)c1,-2,-4,0,-4,2,1
CCOC(=O)c1c(-c2ccc(C)o2)csc1NC(=O)CSc1nnc(C)s1,2,-36,2,17,56*,-1
O=C(O)CC1C(=O)NCCN1Cc1ccc(F)c(F)c1 (configuration not stated),-5,4,22*,-4,-13,0
CCCNC(=O)CC1Sc2ccccc2NC1=O (configuration not stated),-2,/,-1,1,-17,0
COc1ccc2c(-c3ccccc3)cc3nnnn3c2c1,-1,-39,0,30*,-3,0
O=C(CCSc1nnc2scc(-c3ccccc3)n12)NCc1ccc2c(c1)OCO2,1,-38,-1,18,3,0
CN1CCc2nc(SCCOc3ccccc3)c(C#N)cc2C1,-2,22,0,4,2,0

# Compound activity as filed in PubChem BioAssay.
